DNA FID counter: displaces DNA intercalator in HCV helicase counter-screen; AID 1845; DNA fluorescent intercalator displacement, fluorescence; 0.17% of 290,000 active; inhibition, % at 7.9 µM; in the data active = inhibition above about 37%;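 also: 0% = vehicle and 100% = reference compound; higher means more ethidium bromide displaced from hairpin DNA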
core dimer inh: blocks dimerization of HCV core protein; TR-FRET GST/Flag-core106 dimerization, 1536-well; inhibition, % at 5 µM; 0.33% of 300,000 active;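 active = inhibition above the mean of all tested compounds plus 3 SD, set per screening campaign, cut at about 45% in these data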
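Assay system: tagged HCV core106 pair (GST and Flag); medium: KF-containing HEPES buffer, pH 7.45, DTT, CHAPS, BSA; also added: Eu donor and XL665 acceptor anti-tag antibodies; dosing: 5 µM single dose; timing: compound-protein-antibody incubation 4 h at 22.5 °C; signal: TR-FRET 671 and 617 nm emission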
GRK2 inh: blocks RNA aptamer binding to human GRK2; bead flow cytometry, FAM-aptamer displacement from GRK2; inhibition of aptamer binding, % at 10 µM; 0.59% of 330,000 active; AID 488847;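 active = inhibition of aptamer binding above 40%, roughly 3 SD of noise, on plates passing a quality check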;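 also: median bead fluorescence of bound FAM aptamer so fluorescent compounds give negative values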
GPR7 antagonist: human neuropeptides B/W receptor 1 antagonism; GPR7-expressing cells, fluorescence antagonist assay; inhibition, % at 4.4 µM; 1.1% of 290,000 active; in the data active = inhibition above about 16%, passing the limit was not always enough;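 also: cells stimulated with the agonist NPW; 0% = agonist with vehicle and 100% = vehicle without agonist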
Target sequence (P48145 whole entry, looked up): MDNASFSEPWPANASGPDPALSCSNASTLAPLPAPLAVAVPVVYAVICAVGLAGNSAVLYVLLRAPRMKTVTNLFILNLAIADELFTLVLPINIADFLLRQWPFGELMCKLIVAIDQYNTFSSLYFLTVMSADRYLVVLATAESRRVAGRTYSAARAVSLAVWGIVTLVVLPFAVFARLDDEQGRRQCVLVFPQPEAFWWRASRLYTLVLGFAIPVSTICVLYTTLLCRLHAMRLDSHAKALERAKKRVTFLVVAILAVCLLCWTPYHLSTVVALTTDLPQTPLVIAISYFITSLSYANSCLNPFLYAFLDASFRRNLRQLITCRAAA
NS3 helicase inh: inhibitors of Hepatitis C virus NS3 helicase | 0.56% of 290,000 active | AID 1800 | NS3 helicase DNA unwinding, Cy5 molecular beacon fluorescence | inhibition, % at 10.9 µM;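 active = inhibition above the mean of all tested compounds plus 3 SD, set per campaign, cut at about 35% in these data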;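 also: 0% = DMSO wells and 100% = thioflavine S control wells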
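Material: hepatitis C virus NS3 helicase domain fragment enzyme; measured by: Cy5 fluorescence, 0 and 60 min reads; control set: DMSO and thioflavine S; incubation: 60 min unwinding reaction at 25 °C after ATP addition; read-out basis: % inhibition from 60/0 min fluorescence ratio, DMSO 0%, thioflavine S 100%; repeats: singlicate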
DAGLB inh: diacylglycerol lipase beta (human) inhibition. HEK293T DAGLB membrane lysate, EnzChek fluorogenic substrate. Q8NCG7. inhibition, % at 5.17 µM. 0.059% of 340,000 active; in the data active = inhibition above about 34%;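 also: 0% = enzyme with vehicle and 100% = wells lacking enzyme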
GPR7 antag conf: confirmation of human GPR7 antagonists; GPR7-expressing cells, calcium fluorescence antagonist mode; 52% of 2,400 active; inhibition, % at 4.4 µM; shares compounds with GPR7 antagonist; AID 1952; in the data active = inhibition above about 24%;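 also: stimulated with the GPR7 agonist NPW; 0% = agonist plus vehicle and 100% = vehicle alone without agonist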
MCHR1 antagonist: antagonizes human MCHR1, a GPR7 antagonist counter-screen; inhibition, % at 4.4 µM; 62% of 2,400 active; AID 2148; MCHR1-expressing cells, fluorescence antagonist assay; shares compounds with GPR7 antagonist; in the data active = inhibition above about 22%;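 also: 0% = vehicle with agonist and 100% = vehicle without agonist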
An asterisk follows results filed as active; / = no result shown. Compounds with a hit are over-represented: about 2.2% of the library has one in this group of screens.

SMILES | DNA FID counter | core dimer inh | GRK2 inh | GPR7 antagonist | NS3 helicase inh | DAGLB inh | GPR7 antag conf | MCHR1 antagonist
CC(CCc1ccccc1)NC(=O)COC(=O)c1ccc(S(C)(=O)=O)c([N+](=O)[O-])c1 (centres undefined) | 5 | 5 | 0 | 52* | -2 | -20 | 92* | 48*
CC(C)C(=O)NNC(=O)CSc1ncnc2c1cnn2-c1ccccc1Cl | -13 | -3 | 0 | -6 | 8 | -2 | / | /
Cc1ccc(CSc2nnc(-c3cccc(S(=O)(=O)N4CCOCC4)c3)n2CC(C)C)cc1 | -35 | 6 | 1 | 35* | -16 | -1 | 19 | 25*
Clc1ccc(-c2cn(-c3ccccc3)c3[n+]2CCS3)cc1 | 8 | 2 | 0 | -5 | -4 | 0 | / | /
CC[N+](CC)(CC)CCOc1ccc(/C=C/c2ccccc2)cc1 | / | -12 | 0 | / | / | 8 | / | /
C/C(=N/NC(=O)CCc1ccccc1)c1ccc2c(c1)OCO2 | -20 | / | 0 | 26* | 16 | -1 | 2 | -3
CCn1c(CSc2nnc(C)n2-c2ccccc2)nc2cc(S(=O)(=O)N(C)C)ccc21 | -16 | 7 | 0 | -3 | 1 | -2 | / | /
O=C(N/N=C/c1cccnc1)c1ccc([N+](=O)[O-])cc1 | 2 | -5 | 0 | 2 | 7 | 5 | / | /
Cc1cc(C(=O)COc2cccnc2[N+](=O)[O-])c(C)n1Cc1cccs1 | -7 | 2 | 0 | -10 | 16 | -3 | / | /
COc1cccc(N2CCN(c3ccc([N+](=O)[O-])cn3)CC2)c1 | -10 | 4 | 3 | 41* | 11 | 0 | 40* | 72*
CC1CCCN(S(=O)(=O)c2ccc(NC(=O)CNC3CCCC3)cc2)C1 (centres undefined) | -3 | -10 | 1 | -4 | -5 | -2 | / | /
O=C(NCCc1ccco1)C(=O)NCC1OCCCN1S(=O)(=O)c1ccc(F)cc1 (centres undefined) | -17 | 4 | 2 | 24* | 20 | 5 | -1 | 2
COc1ccc(OC)c(N2C(=O)c3cccnc3C2=O)c1 | -2 | 0 | 0 | -10 | 8 | -2 | / | /
O=S(=O)(NCc1cccnc1)c1ccc2c(c1)OCCO2 | 2 | 4 | 0 | 23* | 8 | -2 | -19 | 17
CCN(CC)c1ccc(/C=C/c2ccc3ccc(OC)cc3[n+]2CC)cc1 | -10 | -29 | 22 | 47* | -15 | 11 | 65* | 65*
O=C(CNS(=O)(=O)c1ccccc1)OCC(=O)c1ccc(OC(=O)c2ccccc2)cc1 | -9 | 2 | 3 | 24* | -5 | 0 | 26* | 39*
CCc1ccc(-n2c(C)n[nH]c2=S)cc1 | -4 | 0 | 0 | -7 | 2 | -1 | / | /
COc1ccc(-n2c(C)cc(C(=O)COc3ccc(-n4cnnn4)cc3)c2C)cc1 | -4 | 42 | 0 | 28* | 1 | 0 | 12 | 24*
CNC(=O)C1CC(=O)N(c2ccc(OCC(=O)Nc3ccc(OC)cc3)cc2)C1 (centres undefined) | / | / | 0 | / | / | 2 | / | /
COc1ccc(-c2csc(NC(=O)c3ccccc3NS(=O)(=O)c3ccc(F)c(F)c3)n2)cc1 | 14 | 22 | 11 | 69* | 5 | 11 | 52* | 59*
O=C(O)c1ccc(CN2C(=O)c3ccc(Oc4ccc([N+](=O)[O-])cc4)cc3C2=O)cc1 | -27 | 0 | 5 | 39* | 19 | 1 | 12 | 16
Cc1ccc(/C=C/c2nc3sc(C(=O)O)c(C)c3c(=O)[nH]2)cc1[N+](=O)[O-] | -14 | 2 | 9 | 10 | 28 | 2 | / | /
O=C(CN1CCN(S(=O)(=O)c2ccccc2F)CC1)N1CCc2ccccc2C1 | / | / | 0 | / | / | -1 | / | /
O=C(O)c1c2c(nc3ccccc13)CCCCC2 | 4 | -6 | 3 | -9 | -9 | -1 | / | /
COc1cc(/C=C2\N=C(c3ccccc3)OC2=O)ccc1OC(C)=O | -24 | -6 | 1 | 25* | 12 | -2 | -6 | 7
SMILES | DNA FID counter | core dimer inh | GRK2 inh | GPR7 antagonist | NS3 helicase inh | DAGLB inh | GPR7 antag conf | MCHR1 antagonist
C=CCOc1ccccc1C(=O)/C=C1/C(=O)Nc2ccccc21 | -10 | 9 | 9 | 37* | -30 | 4 | 59* | 82*
CCOC(=O)c1ccc(CNC(=O)c2cc(COc3ccccc3SC)on2)o1 | -32 | 1 | 7 | 44* | -5 | -1 | 13 | 45*
O=C(O)COc1ccc(Br)cc1C(c1c(C(=O)O)[nH]c2ccccc12)c1c(C(=O)O)[nH]c2ccccc12 | -5 | 33 | 21 | -8 | -1 | 15 | / | /
CCCCNCCCOc1cccc(Cl)c1Cl | 11 | 2 | 0 | 35* | -3 | 1 | 14 | 11
N#Cc1nc(COc2ccc(Cl)cc2)oc1N1CCN(Cc2ccccc2)CC1 | -16 | 1 | 3 | 48* | -7 | -8 | 50* | 47*
CCCc1cnc(NCCNCC(O)COc2ccc(Cl)c(Cl)c2)nc1 (centres undefined) | 40* | -7 | 0 | 23* | -43 | -10 | 31* | 52*
C#CCN1Cc2ccccc2Oc2cc(Br)ccc2S1(=O)=O | / | / | 2 | / | / | -3 | / | /
Cc1[nH]ccc(=O)c1OCc1ccccc1 | -4 | -5 | 0 | -8 | 8 | -1 | / | /
O=C(Nc1ccccc1)Nc1ncc([N+](=O)[O-])s1 | 20 | / | / | 23* | 3 | 11 | 20 | 53*
O=C1CC(N2CCN(c3ccc(F)cc3)CC2)C(=O)N1Cc1cccs1 (centres undefined) | -9 | 2 | 0 | -7 | -2 | 1 | / | /
CC(=O)c1cccc(OCC(O)CNCCc2ccc(Cl)cc2)c1 (centres undefined) | 3 | -6 | 0 | 14 | -10 | -1 | / | /
O=C(OCC(=O)N1CCN(c2ccccc2)CC1)c1cc(Br)ccc1Cl | / | / | 3 | / | / | -8 | / | /
CCOc1ccccc1C(=O)N[C@H](C(=O)OCC(=O)Nc1nnc(-c2ccccc2)o1)C(C)C | / | / | / | / | / | 5 | / | /
Cc1ccc(CC(=O)N2CCN(c3ccc([N+](=O)[O-])cc3)CC2)cc1 | -22 | -10 | 6 | 39* | 14 | -2 | 43* | 41*
CCc1ccc(/C=C2/C(=O)N(C)C(=S)N2CC(=O)OC)s1 | -3 | -1 | 2 | 27* | -5 | -5 | 2 | 13
C/C(=N\NC(=O)CNC(=O)c1ccco1)c1ccc(Br)cc1 | -14 | -29 | 0 | 24* | 11 | -2 | 18 | 10
CCOc1ccc(S(=O)(=O)N2CCC(C(=O)OC(C)C(=O)N(C)C3CCCCC3)CC2)cc1 (centres undefined) | -49 | 5 | 2 | -4 | -10 | -2 | / | /
O=C(O)C(CCc1ccccc1)N1CCOCC1 (centres undefined) | / | / | / | / | / | 0 | / | /
CCS(=O)(=O)c1ncc(Cl)c(C(=O)Nc2ccc(C)cc2)n1 | 4 | -10 | 0 | 53* | 13 | -6 | 52* | 84*
Cc1ccc(S(=O)(=O)NCc2cccnc2)cc1 | -1 | -3 | 1 | 1 | -1 | -1 | / | /

Bioassay records: PubChem, several laboratories
